Assay outcomes: PubChem, several laboratories
Only some compounds are listed: those with a hit (about 5.6% of all), similar ones and a draw of the others.
UPR XBP1 act – activators of adaptive arm of unfolded protein response (XBP1). activation, % at 20 µM. 0.33% of 330,000 active. AID 463104. CHO-XBP1 luciferase reporter, IRE1-XBP1 UPR activation, luminescence; percent of tunicamycin response, DMSO as zero;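 active = versus positive control, 20 µM dose yields 30% or more activation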;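 also: 100% = tunicamycin at 10 µg/mL and 0% = DMSO only wells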
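Material: IRE1-XBP1 luciferase reporter CHO line / Quantity: one thousand reporter cells per well / Buffer or medium: F12 with 10% serum / Compound: 20 µM single concentration, DMSO 1% / Times: 6 h treatment, 37 °C / Detection: Steady-Glo luciferase glow luminescence, 10 min after reagent addition / Benchmarks: tunicamycin high, DMSO low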
NR3A LBD binder – modulators (binders) of human NR3A ligand-binding domain | AID 1259313 | Tm shift relative to glycine control, % at 25 µM | NR3A LBD differential scanning fluorimetry, Tm shift; 0% = protein alone, 100% = glycine-bound protein | 2.5% of 340,000 active;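 active = melting temperature shift of at least 10% of the positive control shift, at one fixed dose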
MPTP block – permeability transition pore inhibition; isolated mouse mitochondria, Ca2+ swelling absorbance, 30 min; inhibition, % at 10 µM; 1.4% of 360,000 active; AID 602449;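 active = inhibition of 50% or more, scaled per plate between neutral and stimulator controls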;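 also: 0% = DMSO wells given calcium and 100% = 1 mM EGTA wells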
CHOP inh – inhibitors of CHOP induction in ER stress response; inhibition, % at 10 µM; 3.8% of 220,000 active; CHO-K1 CHOP-promoter luciferase, tunicamycin-induced, 15-18 h;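 active = compounds that reduced the stress-induced luciferase reporter signal by more than about 70% of percent inhibition, limit read from the data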;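 also: 0% = tunicamycin plus vehicle and 100% = wells without tunicamycin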
aDG glyco up – increases alpha dystroglycan glycosylation | Pro5-aDG cells, alpha-DG glycosylation AlphaScreen (IIH6); 0% Pro5, 100% B10-LARGE cell signal | activation, % at 10 µM | 0.22% of 360,000 active | AID 624168;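 active = activation of at least 8% versus controls, or a plate z-score of at least 8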;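 also: Pro5 are CHO cells carrying HIG-tagged alpha-DG that lacks glycosylation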
UPR CHOP act – activators of apoptotic arm of unfolded protein response (CHOP); activation, % at 10 µM; CHO-CHOP luciferase reporter, UPR activation, luminescence; percent of tunicamycin response over DMSO baseline; AID 449763; 0.34% of 330,000 active;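 active = at 10 µM dose, activation of 40% or more, normalized to positive control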;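 also: 100% = tunicamycin at 10 µg/mL and 0% = DMSO alone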
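Test system: CHO CHOP reporter cells. Input: 500 CHO-CHOP cells per well. Medium: F12 with 10% FBS. Technique: luciferase luminescence. Measure: percent activation relative to tunicamycin control. Dosing: 10 µM compound, 0.5% DMSO. Timing: 16-18 h cell attachment, then 6 h compound exposure, 37 °C.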
The depositor's hits bear a star; . = no result shown.

SMILES	UPR XBP1 act	NR3A LBD binder	MPTP block	CHOP inh	aDG glyco up	UPR CHOP act
COc1ccc(OC)c(C(=O)c2c(C)oc3cc([N+](=O)[O-])c(O)c([N+](=O)[O-])c23)c1	-1	0	2	0	0	1
O=C(Nc1ccc(NC(=O)c2cccs2)c(Cl)c1)c1cccs1	4	13*	0	.	0	9
Clc1ccc(Nc2ccc(NCc3ccccc3)nn2)cc1	0	24*	-16	13	1	6
O=C(NC1CCCCC1)N1CCC(c2nc3ccc(Cl)cc3[nH]2)CC1	2	-1	0	79*	0	-2
Oc1cc(OCc2ccccc2)ccc1-c1[nH]ncc1-c1ccccc1	-2	17*	20	5	0	0
CN(CC(=O)Nc1ccccc1Cl)CC(=O)c1c(N)n(Cc2ccccc2)c(=O)n(C)c1=O	1	-4	0	.	0	2
Oc1ccc(Cl)cc1N=Cc1sc2ccccc2c1Cl	.	0	1	35	2	.
CCN(CC)c1nc(Nc2ccc(Cl)cc2)nc(OCC#N)n1	4	-11	2	93*	0	-1
CC(C)(C)c1ccc(Oc2ccc(N)cn2)cc1	-3	0	4	88*	0	-5
CCOc1ccc(NC(=S)Nc2ccc(OCc3ccccc3)cc2)cc1	1	8	0	4	0	3
COc1ccc(-c2nn(-c3ccccc3)cc2/C=C/C(=O)N(C)CC(=O)Nc2cccc(F)c2)cc1OC	.	11*	-1	.	0	.
Cn1c(N)c(C(=O)CSc2nnc(-c3c[nH]c4ccccc34)n2C2CC2)c(=O)[nH]c1=O	2	3	-1	.	0	1
COc1ccc2cc3c(N)nn(C(=O)Cc4ccc(Cl)cc4)c3nc2c1	-2	-1	0	83*	1	1
C[C@@H]1CC=C[C@H]2[C@H]1C(=O)N(Cc1ccccc1)[C@H]2c1ccc(F)c(Br)c1	.	.	.	76*	.	.
Oc1ccc(Cl)cc1/C=C/c1ccc2cccc(O)c2n1	6	30*	14	94*	0	5
CCOC(=O)C1CCN(C(=O)Nc2cccc(Cl)c2)CC1	-1	0	2	18	0	0
Cc1ccc(N=Nc2c(N)[nH]n3c(=O)cc(C)nc23)cc1	.	1	3	25	0	.
O=C(OCC(=O)N1CCN(c2ccccc2)CC1)c1ccc2ccccc2n1	-2	14*	-2	-11	0	0
Cn1c(C2CCCCC2)nc2c1c(=O)[nH]c(=O)n2Cc1ccccc1	2	0	0	72*	0	-1
COc1ccc([N+](=O)[O-])cc1N(CC(=O)NCCCOC(C)C)S(C)(=O)=O	-1	1	1	8	0	0
O=C1N/C(=N/Nc2ccccc2)S/C1=C\c1ccccc1	1	10*	1	36	0	2
COc1cc(/C=C(\C#N)c2ccccn2)ccc1OCC(=O)Nc1ccc(Br)cc1	5	3	1	70*	0	-1
CN=C(Nc1ccc(Cl)cc1)c1cccc(C(F)(F)F)c1	-4	0	2	50	0	-1
O=C(N/N=C/c1ccc(O)cc1O)c1ccc(CN2C(=O)c3cccc4cccc2c34)cc1	-2	20*	0	60	1	-2
CC(O)(c1ccc(Cl)cc1)C(c1ccccc1)c1ccccn1 (centres undefined)	.	5	-1	.	0	.
CC(C)N1CCc2c(sc(NC(=O)c3ccc4ccccc4c3)c2C(N)=O)C1	1	-5	0	.	2	5
Nc1[nH]n2c(=O)cc(-c3ccccc3)nc2c1N=Nc1ccc(S(N)(=O)=O)cc1	-1	26*	-1	4	0	1
CCc1nc2sc3c(c2c(=O)o1)CCCC3	-3	1	-6	27	0	-1
COc1ccc(-c2cc(C(=O)N3CCCC(C(F)(F)F)C3)c3ccccc3n2)cc1OC (centres undefined)	-3	18*	-1	.	0	0
